The source made the active and inactive calls. The calls are words filed in the database; no cut-off is given here.
Columns and labels:
HeLa = assay: Antiproliferative activity against human HeLa cells measured after 48 hrs by MTT assay; format: functional, cell-based
How it was run: (§1)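 Cells grown to log phase in RPMI 1640 with 10% FBS, seeded at 3 × 10⁴ cells/mL, and preincubated 24 h at 37 °C, 5% CO₂. Compounds were added at pre-set concentrations to 6 wells each, with doxorubicin as reference, and exposed for 48 h. MTT was then added and absorbance read at 570 nm.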

SMMC-7721 = assay: Antiproliferative activity against human SMMC-7721 cells measured after 48 hrs by MTT assay; format: functional, cell-based; conditions: SMMC-7721, 48 h; how it was run: as §1
HepG2 [1] = assay: Antiproliferative activity against human HepG2 cells measured after 48 hrs by MTT assay; format: functional, cell-based; conditions: HepG2, 48 h; how it was run: as §1
SGC-7901 [2] = assay: Antiproliferative activity against human SGC-7901 cells measured after 48 hrs by MTT assay; format: functional, cell-based; conditions: SGC-7901, 48 h; how it was run: as §1
SGC-7901 [3] = assay: Induction of cell cycle arrest in human SGC-7901 cells assessed as accumulation in G2 phase at 2 uM incubated for 48 hrs by PI staining based flow cytometry analysis (reference value: 24.6%); format: functional
SGC-7901 [4] = assay: Induction of cell cycle arrest in human SGC-7901 cells assessed as accumulation in G1 phase at 2 uM incubated for 48 hrs by PI staining based flow cytometry analysis (reference value: 38.1%); format: functional
SGC-7901 [5] = assay: Induction of cell cycle arrest in human SGC-7901 cells assessed as accumulation in S phase at 1 uM incubated for 48 hrs by PI staining based flow cytometry analysis (reference value: 37.4%); format: functional
SGC-7901 [6] = assay: Induction of cell cycle arrest in human SGC-7901 cells assessed as accumulation in G2 phase at 1 uM incubated for 48 hrs by PI staining based flow cytometry analysis (reference value: 24.6%); format: functional
SGC-7901 [7] = assay: Induction of cell cycle arrest in human SGC-7901 cells assessed as accumulation in G1 phase at 1 uM incubated for 48 hrs by PI staining based flow cytometry analysis (reference value: 38.1%); format: functional
SGC-7901 [8] = assay: Induction of apoptosis in human SGC-7901 cells assessed as late apoptotic cells at 4 uM incubated for 48 hrs by Annexin V-FITC/propidium iodide staining based flow cytometry (reference value: 1.11%); format: functional
How it was run: (§2)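 SGC-7901 cells treated 48 h at three concentrations; untreated cells served as control. Harvested cells were suspended in annexin-binding buffer (1 × 10⁶ cells/mL), incubated with annexin V-FITC for 15 min, then PI for 5 min at 4 °C in the dark, and analysed immediately by flow cytometry. Quadrants scored necrotic/late apoptotic, early apoptotic and normal cells. At least 3 runs.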

SGC-7901 [9] = assay: Induction of apoptosis in human SGC-7901 cells assessed as early apoptotic cells at 4 uM incubated for 48 hrs by Annexin V-FITC/propidium iodide staining based flow cytometry (reference value: 2.12%); format: functional; how it was run: as §2
SGC-7901 [10] = assay: Induction of apoptosis in human SGC-7901 cells assessed as viable cells at 4 uM incubated for 48 hrs by Annexin V-FITC/propidium iodide staining based flow cytometry (reference value: 96.7%); format: functional; conditions: read-out: Activity; how it was run: as §2
SGC-7901 [11] = assay: Induction of apoptosis in human SGC-7901 cells assessed as necrotic cells at 2 uM incubated for 48 hrs by Annexin V-FITC/propidium iodide staining based flow cytometry (reference value: 0.067%); format: functional; how it was run: as §2
SGC-7901 [12] = assay: Induction of apoptosis in human SGC-7901 cells assessed as late apoptotic cells at 2 uM incubated for 48 hrs by Annexin V-FITC/propidium iodide staining based flow cytometry (reference value: 1.11%); format: functional; how it was run: as §2
SGC-7901 [13] = assay: Induction of apoptosis in human SGC-7901 cells assessed as early apoptotic cells at 2 uM incubated for 48 hrs by Annexin V-FITC/propidium iodide staining based flow cytometry (reference value: 2.12%); format: functional; how it was run: as §2
SGC-7901 [14] = assay: Induction of apoptosis in human SGC-7901 cells assessed as viable cells at 2 uM incubated for 48 hrs by Annexin V-FITC/propidium iodide staining based flow cytometry (reference value: 96.7%); format: functional; conditions: read-out: Activity; how it was run: as §2
SGC-7901 [15] = assay: Induction of apoptosis in human SGC-7901 cells assessed as necrotic cells at 1 uM incubated for 48 hrs by Annexin V-FITC/propidium iodide staining based flow cytometry (reference value: 0.067%); format: functional; how it was run: as §2
SGC-7901 [16] = assay: Induction of apoptosis in human SGC-7901 cells assessed as late apoptotic cells at 1 uM incubated for 48 hrs by Annexin V-FITC/propidium iodide staining based flow cytometry (reference value: 1.11%); format: functional; how it was run: as §2
SGC-7901 [17] = assay: Induction of apoptosis in human SGC-7901 cells assessed as early apoptotic cells at 1 uM incubated for 48 hrs by Annexin V-FITC/propidium iodide staining based flow cytometry (reference value: 2.12%); format: functional; how it was run: as §2
SGC-7901 [18] = assay: Induction of apoptosis in human SGC-7901 cells assessed as viable cells at 1 uM incubated for 48 hrs by Annexin V-FITC/propidium iodide staining based flow cytometry (reference value: 96.7%); format: functional; conditions: read-out: Activity; how it was run: as §2
SGC-7901 [19] = assay: Induction of apoptosis in human SGC-7901 cells assessed as necrotic cells at 4 uM incubated for 48 hrs by Annexin V-FITC/propidium iodide staining based flow cytometry (reference value: 0.067%); format: functional; how it was run: as §2
SGC-7901 [20] = assay: Induction of mitochondrial membrane potential loss in human SGC-7901 cells assessed as increase in green fluorescence intensity at 1 to 4 uM incubated for 48 hrs by JC-1 staining based flow cytometry; format: functional, cell-based; conditions: dose 1-4 µM
How it was run: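 Gastric cancer cells seeded at 2 × 10⁵ per well and treated 48 h at […]. Cells were detached with 0.5% trypsin, stained with JC-1 for 0.5 h at 37 °C, 5% CO₂ in the dark, washed twice in JC-1 buffer, and analysed by flow cytometry. Read-out was red aggregate versus green monomer fluorescence. At least 3 runs.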

SGC-7901 [21] = assay: Induction of cell cycle arrest in human SGC-7901 cells assessed as accumulation in S phase at 2 uM incubated for 48 hrs by PI staining based flow cytometry analysis (reference value: 37.4%); format: functional
SGC-7901 [22] = assay: Induction of cell cycle arrest in human SGC-7901 cells assessed as accumulation in G1 phase at 4 uM incubated for 48 hrs by PI staining based flow cytometry analysis (reference value: 38.1%); format: functional
SGC-7901 [23] = assay: Induction of cell cycle arrest in human SGC-7901 cells assessed as accumulation in G2 phase at 4 uM incubated for 48 hrs by PI staining based flow cytometry analysis (reference value: 24.6%); format: functional
SGC-7901 [24] = assay: Induction of cell cycle arrest in human SGC-7901 cells assessed as accumulation in S phase at 4 uM incubated for 48 hrs by PI staining based flow cytometry analysis (reference value: 37.4%); format: functional
CCRF S-180 [25] = assay: Antitumor activity against mouse S180 cells allografted in Kunming mouse assessed as reduction in tumor weight at 60 mg/kg, po administered once daily for consecutive 10 days (reference value: 2.02+/-0.19g); format: functional; conditions: time 10 day
How it was run: (§3)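 Kunming mice (SPF, male or female, 20 ± 2 g) inoculated subcutaneously in the right front armpit with seven-day-old ascites (0.2 mL, 2 × 10⁶ cells). After 24 h, randomized into groups of 10 and weighed. Dosed by oral gavage at 60 mg/kg/day or given normal saline (10 mL/kg) once daily for ten days. Killed on day 11 and tumors weighed. Inhibition rate = (Wcontrol − Wtreated)/Wcontrol × 100%.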

HepG2 [26] = assay: Antitumor activity against human HepG2 cells xenografted in Kunming mouse assessed as reduction in tumor weight at 60 mg/kg, po administered once daily for consecutive 10 days (reference value: 2.01+/-0.09g); format: functional; conditions: time 10 day; how it was run: as §3
CCRF S-180 [27] = assay: Antitumor activity against mouse S180 cells allografted in Kunming mouse assessed as tumor growth inhibition at 60 mg/kg, po administered once daily for consecutive 10 days; format: functional; conditions: CCRF S-180, 240 h, time 10 day, read-out: TGI; how it was run: as §3
HepG2 [28] = assay: Antitumor activity against human HepG2 cells xenografted in Kunming mouse assessed as tumor growth inhibition at 60 mg/kg, po administered once daily for consecutive 10 days; format: functional; conditions: HepG2, 240 h, time 10 day, read-out: TGI; how it was run: as §3
[29] = Toxicity in Kunming mouse allografted with mouse S180 cells assessed as body weight at 60 mg/kg, po administered once daily for consecutive 10 days (reference value: 19.38 to 19.99g); format: organism-based, CCRF S-180; conditions: in vivo, 240 h, time 10 day; how it was run: as §3
[30] = Toxicity in Kunming mouse xenografted with […] cells assessed as body weight at 60 mg/kg, po administered once daily for consecutive 10 days (reference value: 19.15 to 19.87g); format: organism-based; conditions: in vivo, 240 h, time 10 day; how it was run: as §3
[31] = molecular target: T1, Telomerase reverse transcriptase (Homo sapiens, UniProt O14746); assay: Inhibition of telomerase activity in human SGC-7901 cells incubated for 24 hrs by TRAP-PCR-ELISA assay; format: cell-based
T1 sequence (O14746 whole entry): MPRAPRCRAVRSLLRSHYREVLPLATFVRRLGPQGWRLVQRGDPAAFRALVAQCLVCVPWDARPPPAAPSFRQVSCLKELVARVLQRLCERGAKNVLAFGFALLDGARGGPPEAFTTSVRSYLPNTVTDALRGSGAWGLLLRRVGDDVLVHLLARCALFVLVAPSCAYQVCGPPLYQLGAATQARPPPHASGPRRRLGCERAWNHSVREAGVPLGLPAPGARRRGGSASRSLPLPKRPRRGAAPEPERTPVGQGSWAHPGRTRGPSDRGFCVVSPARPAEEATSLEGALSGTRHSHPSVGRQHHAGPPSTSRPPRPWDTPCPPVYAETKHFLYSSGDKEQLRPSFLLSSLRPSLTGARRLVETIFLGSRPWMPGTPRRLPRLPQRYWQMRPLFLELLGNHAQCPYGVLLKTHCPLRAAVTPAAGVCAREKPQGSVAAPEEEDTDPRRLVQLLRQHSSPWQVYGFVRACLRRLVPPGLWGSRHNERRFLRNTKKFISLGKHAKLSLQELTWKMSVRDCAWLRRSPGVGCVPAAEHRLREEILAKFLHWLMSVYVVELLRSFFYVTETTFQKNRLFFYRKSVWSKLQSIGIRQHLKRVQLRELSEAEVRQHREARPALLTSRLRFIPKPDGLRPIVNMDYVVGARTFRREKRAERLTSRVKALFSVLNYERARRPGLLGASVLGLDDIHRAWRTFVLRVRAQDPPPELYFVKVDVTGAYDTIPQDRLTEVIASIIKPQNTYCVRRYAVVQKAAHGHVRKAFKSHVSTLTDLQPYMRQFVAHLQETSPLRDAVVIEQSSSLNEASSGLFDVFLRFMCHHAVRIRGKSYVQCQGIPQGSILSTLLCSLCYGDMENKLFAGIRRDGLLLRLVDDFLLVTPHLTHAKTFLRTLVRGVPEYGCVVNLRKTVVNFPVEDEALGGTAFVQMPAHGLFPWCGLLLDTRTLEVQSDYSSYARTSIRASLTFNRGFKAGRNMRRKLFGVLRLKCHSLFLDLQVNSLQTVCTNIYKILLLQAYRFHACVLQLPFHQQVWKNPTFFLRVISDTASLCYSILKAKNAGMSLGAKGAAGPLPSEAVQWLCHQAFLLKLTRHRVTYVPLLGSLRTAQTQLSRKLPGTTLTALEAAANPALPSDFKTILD
How it was run: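 Extract was mixed with TRAP reaction mix, incubated 25 °C for 30 min, then 35 PCR cycles (94/50/72 °C). Products detected by anti-DIG-peroxidase ELISA at 490 nm; mean ± SD.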

[32] = molecular target: T1, Telomerase reverse transcriptase; assay: Inhibition of telomerase activity in human SGC-7901 cells at 0.082 to 60 ug/mL incubated for 24 hrs by TRAP-PCR-ELISA assay; conditions: dose 0.082-60 ug/mL

## COc1cc(OC)c(C(=O)c2ccc(OC)c(OCC(=O)OC[C@@H]3C=C[C@H](n4cc(C)c(=O)[nH]c4=O)O3)c2)cc1OC
HeLa
  IC50: 28.6 µM
SMMC-7721
  IC50: 20.1 µM
HepG2 [1]
  IC50: 28.6 µM
SGC-7901 [2]
  IC50: 31.4 µM

## COc1ccc(C(=O)c2cc(OC)c(OC)c(OC)c2)cc1OCC(=O)OC[C@@H]1C=C[C@H](n2cc(C)c(=O)[nH]c2=O)O1
HeLa
  IC50: 12.8 µM
SMMC-7721
  IC50: 21.2 µM
HepG2 [1]
  IC50: 15 µM
SGC-7901 [2]
  IC50: 23.4 µM

## COc1cccc(C(=O)c2ccc(OC)c(OC(=O)CCC(=O)OC[C@@H]3C=C[C@H](n4cc(C)c(=O)[nH]c4=O)O3)c2)c1
SGC-7901 [3]
  Activity: 42.6%
SGC-7901 [4]
  Activity: 28.5%
SGC-7901 [5]
  Activity: 37.1%
SGC-7901 [6]
  Activity: 30%
SGC-7901 [7]
  Activity: 32.9%
HeLa
  IC50: 1.58 µM
SMMC-7721
  IC50: 0.82 µM
HepG2 [1]
  IC50: 3.15 µM
SGC-7901 [8]
  Activity: 33.2%
SGC-7901 [2]
  IC50: 0.77 µM
SGC-7901 [9]
  Activity: 26.4%
SGC-7901 [10]
  viability at 4 µM: 40.2%
SGC-7901 [11]
  Activity: 0.282%
SGC-7901 [12]
  Activity: 19.7%
SGC-7901 [13]
  Activity: 18.3%
SGC-7901 [14]
  viability at 2 µM: 61.8%
SGC-7901 [15]
  Activity: 0.07%
SGC-7901 [16]
  Activity: 5.96%
SGC-7901 [17]
  Activity: 7.34%
SGC-7901 [18]
  viability at 1 µM: 86.6%
SGC-7901 [19]
  Activity: 0.3%
SGC-7901 [20]
  Activity: Active
SGC-7901 [21]
  Activity: 28.9%
SGC-7901 [22]
  Activity: 15.8%
SGC-7901 [23]
  Activity: 60.9%
SGC-7901 [24]
  Activity: 23.2%
CCRF S-180 [25]
  Activity: 1.2 g
HepG2 [26]
  Activity: 1.04 g
CCRF S-180 [27]
  inhibition in vivo at 60 mg/kg: 40.6%
HepG2 [28]
  inhibition in vivo at 60 mg/kg: 48.5%
[29]
  Activity: 24.25 g
[30]
  Activity: 26.34 g
[31]
  IC50: 7.01 µM

## COc1cccc2c1C(=O)c1c(O)c3c(c(O)c1C2=O)C[C@@](O)(C(=O)CO)C[C@@H]3O[C@H]1C[C@H](N)[C@H](O)[C@H](C)O1 [DOXORUBICIN]
HeLa
  IC50: 3.99 µM
SMMC-7721
  IC50: 1.95 µM
SGC-7901 [2]
  IC50: 3.41 µM

## COc1ccc(C(=O)c2ccc([N+](=O)[O-])cc2)cc1OC(=O)CCC(=O)OC[C@@H]1C=C[C@H](n2cc(C)c(=O)[nH]c2=O)O1
HeLa
  IC50: 21.1 µM
SMMC-7721
  IC50: 30.5 µM
HepG2 [1]
  IC50: 24 µM
SGC-7901 [2]
  IC50: 10.2 µM
[31]
  IC50: 28.9 µM

## COc1ccc(C(=O)c2cc(Br)ccc2Cl)cc1OCC(=O)OC[C@@H]1C=C[C@H](n2cc(C)c(=O)[nH]c2=O)O1
[32]
  inhibition: inactive

## COc1ccc(C(=O)c2ccccc2OC)cc1OCC(=O)OC[C@@H]1C=C[C@H](n2cc(C)c(=O)[nH]c2=O)O1
HeLa
  IC50: 30.2 µM
SMMC-7721
  IC50: 32.3 µM

Reference: ChEMBL document CHEMBL5257036, “Benzophenone-nucleoside derivatives as telomerase inhibitors: Design, synthesis and anticancer evaluation in vitro and in vivo” (Eur J Med Chem, 2016)
